Reference: ChEMBL document CHEMBL4342509, “New 8-Nitroquinolinone Derivative Displaying Submicromolar in Vitro Activities against Both Trypanosoma brucei and cruzi” (ACS Med Chem Lett, 2020)

What was measured:
Leishmania infantum = test: Antileishmanial activity against Leishmania infantum MHOM/MA/67/ITMAP-263 axenic amastigotes expressing luciferase plasmid assessed as reduction in parasite viability incubated for 48 hrs by Steady Glow reagent based luminescence assay; format: functional, organism-based; conditions: MHOM/MA/67/ITMAP-263, 48 h
[1] = test system: Trypanosoma brucei brucei; test: Antitrypanosomal activity against Trypanosoma brucei brucei AnTat 1.9 trypomastigotes assessed as reduction in parasite viability incubated for 69 hrs by Alamar Blue dye based assay; format: functional, organism-based; conditions: AnTat 1.9, 69 h
Outline: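 Bloodstream AnTat 1.9 parasites grown at 37°C, 5% CO₂ in MEM with Earle's salts (Baltz-type) plus 0.5 mM mercaptoethanol, 1.5 mM L-cysteine, 0.05 mM bathocuproine sulfate and 20% heat-inactivated horse serum. EC50 from nonlinear regression, three independent experiments in duplicate.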

HepG2 [2] = test: Cytotoxicity against human HepG2 cells assessed as reduction in cell viability incubated for 72 hrs by MTT assay; format: cell-based; conditions: hepg2, 72 h
[3] = Selectivity index, ratio of CC50 for human HepG2 cells to EC50 for Trypanosoma brucei brucei trypomastigotes AnTat 1.9; format: toxicity; conditions: read-out: Ratio CC50/EC50
[4] = Electrochemical behavior of the compound assessed as redox potential corrected toward normal hydrogen electrode by cyclic voltammetry
Leishmania donovani [5] = test: Antileishmanial activity against wild type Leishmania donovani BOB (MHOM/SD/62/1S-CL2D) promastigotes assessed as inhibition of parasite growth incubated for 72 hrs by resazurin dye based assay; format: functional, organism-based
Outline: (§1)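 LdBOB promastigotes grown at 26 °C in modified M199; NTR1- or NTR2-overexpressing lines kept under nourseothricin (100 µg/mL). Triplicate cultures seeded at 5×10^4 parasites/mL with drug for 72 h; 50 µM resazurin added, fluorescence (ex 528/em 590 nm) read after a further 4 h.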

Leishmania donovani [6] = test: Antileishmanial activity against Leishmania donovani BOB (MHOM/SD/62/1S-CL2D) promastigotes overexpressing NTR1 assessed as inhibition of parasite growth incubated for 72 hrs by resazurin dye based assay; format: functional, organism-based; outline: as §1
[7] = test system: Trypanosoma brucei brucei; test: Antitrypanosomal activity against blood stream form of Trypanosoma brucei brucei S427 trypomastigotes overexpressing NTR assessed as inhibition of parasite growth; format: functional, organism-based
Leishmania donovani [8] = test: Antileishmanial activity against Leishmania donovani BOB (MHOM/SD/62/1S-CL2D) promastigotes overexpressing NTR2 assessed as inhibition of parasite growth incubated for 72 hrs by resazurin dye based assay; format: functional, organism-based; outline: as §1
[9] = test system: Trypanosoma brucei brucei; test: Antitrypanosomal activity against bloodstream form of wild type Trypanosoma brucei brucei S427 trypomastigotes assessed as inhibition of parasite growth; format: functional, organism-based
Trypanosoma cruzi = test: Antitrypanosomal activity against Trypanosoma cruzi CL Brener amastigotes infected in African green monkey Vero cells assessed as reduction in parasite growth incubated for 120 hrs at 24 hrs post-infection and measured on day 6 post-infection by hemocytometer based light microscopy; format: functional, organism-based
Outline: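 Compounds, 2–4-fold serial dilutions over 0,1–25 µM final, applied for 120 h at 37°C. On day 6, released trypomastigotes pooled, centrifuged and counted by haemocytometer. EC50 by nonlinear regression; two experiments, triplicate wells.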

Plasma proteins = test: Plasma protein binding incubated for 4 hrs by LCMS analysis
[10] = Toxicity in Swiss mouse assessed as apathy occurence at 50 mg/kg, po administered once daily for 5 days measured for 1 hr; format: organism-based; conditions: in vivo
[11] = Toxicity in orally dosed Swiss mouse administered once daily for 5 days; format: organism-based; conditions: in vivo, po
[12] = test system: Trypanosoma brucei brucei; test: Selectivity index, ratio of EC50 for bloodstream form of wild type Trypanosoma brucei brucei S427 trypomastigotes to EC50 for blood stream form of Trypanosoma brucei brucei S427 trypomastigotes overexpressing NTR; format: functional
[13] = Microsomal stability in CD-1 mouse liver microsomes in presence of NADP measured up to 40 mins by LC-MS analysis; format: ADME, Microsome
Outline: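 Compound incubated in duplicate with female CD-1 mouse microsomes at 37°C in 50 mM phosphate pH 7.4. Cofactors: 5 mM MgCl₂, 1 mM NADP, 0.4 U/mL G6PDH and 5 mM glucose-6-phosphate. […] Propranolol reference.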

[14] = Toxicity in Swiss mouse assessed as lesions on kidney at 25 mg/kg, po administered once daily for 5 days; format: organism-based; conditions: in vivo, 120 h
[15] = Toxicity in Swiss mouse assessed as lesions on heart at 25 mg/kg, po administered once daily for 5 days; format: organism-based; conditions: in vivo, 120 h
[16] = Toxicity in Swiss mouse assessed as lesions on liver at 25 mg/kg, po administered once daily for 5 days; format: organism-based; conditions: in vivo, 120 h
[17] = Toxicity in Swiss mouse assessed as lesions on brain at 25 mg/kg, po administered once daily for 5 days; format: organism-based; conditions: in vivo, 120 h
[18] = Half life in Swiss mouse at 25 mg/Kg, po measured up to 24 hrs by LCMS analysis; format: ADME, organism-based; conditions: in vivo
Outline: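 Female Swiss mice, 8 weeks old, n=4, given a suspension by oral gavage at 25 mg/kg. Tail blood (100 µL, heparin) drawn at 0.5, 1, 3, 6, 9, 12 and 24 h. Samples extracted with ACN containing megalol internal standard plus QuEChERS salts. Analysed by LC-MS/MS (C8 column, negative ESI, MRM); calibration 10–1,000 ng/ml, LLOQ 10 ng/ml.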

[19] = Toxicity in Swiss mouse assessed as lesions on lung at 25 mg/kg, po administered once daily for 5 days; format: organism-based; conditions: in vivo, 120 h
[20] = Thermodynamic solubility of the compound in phosphate buffer at pH 7.4 by shake flask method; format: physicochemical
Outline: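 Shake-flask test, miniaturised: 10 µL of a 50 mM stock in 990 µL phosphate buffer pH 7.4 (ionic strength 50 mM), n=4. Shaken 24 h at room temperature, then centrifuged 12,225 × g for 5 min. Supernatant mixed 1:1 with acetonitrile and read by UV spectrophotometry at compound λmax. Quantified against a three-point calibration (0, 25, 50 µM).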

Leishmania donovani [21] = test: Selectivity index, ratio of EC50 for wild type Leishmania donovani BOB (MHOM/SD/62/1S-CL2D) promastigotes to EC50 for Leishmania donovani BOB (MHOM/SD/62/1S-CL2D) promastigotes overexpressing NTR1; format: functional
[22] = Permeability of the compound in pH 7.4 Prisma HT buffer at 100 uM incubated for 4 hrs by PAMPA-BBB assay method; format: ADME; conditions: read-out: permeability
HepG2 [23] = test: Genotoxicity in human HepG2 cells assessed as induction of DNA damage at 1 to 10 uM incubated for 2 to 72 hrs by alkaline comet assay; format: toxicity, cell-based; conditions: hepg2, 10 µM
Outline: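 Cells embedded in 0.7% low-melting agarose on film. Alkaline electrophoresis at pH >13, 24 min at 0.8 V/cm, then neutralised, ethanol-fixed and SYBR Gold stained. % tail DNA is the median of 100 cells (two deposits); 1 mM MMS positive control; three independent experiments.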

`O=c1[nH]c2ccc(C(F)(F)F)cc2cc1Br` showed an EC50 (Leishmania infantum) of over 100 µM, an EC50 [1] of over 50 µM and a CC50 (HepG2 [2]) of over 100 µM.
With `O=c1[nH]c2ccc(C(F)(F)F)cc2cc1Cl` the EC50 (Leishmania infantum) was over 100 µM, the EC50 [1] was over 50 µM and the CC50 (HepG2 [2]) was over 100 µM.
For `O=c1ccc2cc(C(F)(F)F)cc([N+](=O)[O-])c2[nH]1`, the EC50 (Leishmania infantum) was 18.5 µM, the EC50 [1] was 1.7 µM and the CC50 (HepG2 [2]) was 41.3 µM. It also gave a selectivity ratio [3] of 24 and an Activity [4] of -0.39 V.
With `CCCCCCCCCCCCCCCCOP(=O)([O-])OCC[N+](C)(C)C` [MILTEFOSINE] the EC50 (Leishmania infantum) was 0.8 µM.
In the case of `O=c1[nH]c2c([N+](=O)[O-])cccc2cc1Br`, the EC50 (Leishmania donovani [5]) is reported as 5.9 µM, the selectivity ratio [3] is reported as 48 and the EC50 (Leishmania donovani [6]) is reported as 0.47 µM. For the same compound, the EC50 [7] was 3.9 µM, the EC50 (Leishmania donovani [8]) was 4.6 µM and the Activity [4] was -0.45 V. The EC50 [9] was 17.7 µM.
In the case of `COc1ccc2cc(C(F)(F)F)cc([N+](=O)[O-])c2n1`, the EC50 (Leishmania infantum) is reported as over 100 µM, the EC50 [1] is reported as 20.9 µM and the CC50 (HepG2 [2]) is reported as over 100 µM. For the same compound, the selectivity ratio [3] was over 5 and the Activity [4] was -0.75 V.
Compound `O=c1[nH]c2c([N+](=O)[O-])cc(Br)cc2cc1Cl` has an EC50 (Trypanosoma cruzi) of 0.5 µM, an EC50 (Leishmania infantum) of 6.7 µM and an Activity (Plasma proteins) of 99%. The EC50 [1] was 0.012 µM, the Activity [10] was “Toxic” and the EC50 (Leishmania donovani [5]) was 4.7 µM. The NOAEL at 120 h [11] was 25 mg/kg, the “Ratio EC50” value [12] was 15 and the CC50 (HepG2 [2]) was 18.1 µM. For the same compound, the t1/2 [13] was over 0.667 h, the Activity [14] was “Non-Toxic” and the Activity [15] was “Non-Toxic”. The Activity [16] was “Non-Toxic”, the selectivity ratio [3] was 1510 and the Activity [17] was “Non-Toxic”. For the same compound, the t1/2 [18] was 2.9 h, the EC50 (Leishmania donovani [6]) was 0.3 µM and the Activity [19] was “Non-Toxic”. For the same compound, the Therm_solubility [20] was 21.7 µM, the EC50 [7] was 0.02 µM and the “Ratio EC50” value (Leishmania donovani [21]) was 16. The Papp at 4 h, 100 µM [22] was 40.5 ×10⁻⁶ cm/s, the Activity (HepG2 [23]) was “Non-Toxic” and the EC50 (Leishmania donovani [8]) was 2.9 µM. The Activity [4] was -0.37 V and the EC50 [9] was 0.3 µM.
`Nc1cc(C(F)(F)F)cc2cc(Br)c(=O)[nH]c12` gave an EC50 (Leishmania infantum) of over 100 µM, an EC50 [1] of 8.7 µM and a CC50 (HepG2 [2]) of over 100 µM. For the same compound, the selectivity ratio [3] was over 11.
With `O=c1[nH]c2c([N+](=O)[O-])cc(C#CCCCO)cc2cc1Cl` the EC50 (Leishmania infantum) was 10.1 µM, the EC50 [1] was 0.85 µM and the CC50 (HepG2 [2]) was 32.7 µM. The selectivity ratio [3] was 38.
`O=c1[nH]c2c([N+](=O)[O-])cc(C(F)(F)F)cc2cc1Cl` gave an EC50 (Leishmania infantum) of 9.2 µM, an EC50 [1] of 0.57 µM and a CC50 (HepG2 [2]) of 31.4 µM. For the same compound, the selectivity ratio [3] was 55.
In the case of `O=c1[nH]c2c([N+](=O)[O-])cc(Cl)cc2cc1Cl`, the EC50 (Leishmania infantum) is reported as 6.2 µM, the EC50 [1] is reported as 0.1 µM and the CC50 (HepG2 [2]) is reported as 24.3 µM. It also gave a selectivity ratio [3] of 243 and an Activity [4] of -0.37 V.
`O=C(Cn1ccnc1[N+](=O)[O-])NCc1ccccc1` [BENZNIDAZOLE] gave an EC50 (Trypanosoma cruzi) of 0.5 µM.
